# TCR CD3 inh: inhibitors of human TCR-CD3 interaction | TAMRA-labeled TCR probe fluorescence, biochemical | hit rate 0.37% among 360,000 | AID 651800 | inhibition, % at 9.4 µM;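 further: recombinant mutant TCR 2C K166C tagged with TAMRA read by polarization; 0% = receptor in buffer alone and 100% = receptor with positive control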
# HTRA1 inh: blocks human HTRA1 serine peptidase. Q92743. recombinant HTRA1, FP-rhodamine activity-based probe, fluorescence polarization. inhibition, % at 5.96 µM. hit rate 0.5% among 340,000. AID 504803; in the data active means inhibition above about 36%;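 further: 0% = enzyme with DMSO and 100% = wells lacking enzyme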
# SIAE primary: inhibitors of human sialic acid acetylesterase SIAE | hit rate 0.69% among 370,000 | inhibition, % at 9.66 µM | Q9HAT2 | SIAE FP-Rh probe binding, fluorescence polarization;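 active means inhibition above a cutoff: mean of compounds within the control limits plus 3 SD of those, cut at about 17% in these data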;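 further: 0% = plate median of compound wells and 100% = probe without SIAE protein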
# Target sequence (Q9HAT2 whole entry, looked up): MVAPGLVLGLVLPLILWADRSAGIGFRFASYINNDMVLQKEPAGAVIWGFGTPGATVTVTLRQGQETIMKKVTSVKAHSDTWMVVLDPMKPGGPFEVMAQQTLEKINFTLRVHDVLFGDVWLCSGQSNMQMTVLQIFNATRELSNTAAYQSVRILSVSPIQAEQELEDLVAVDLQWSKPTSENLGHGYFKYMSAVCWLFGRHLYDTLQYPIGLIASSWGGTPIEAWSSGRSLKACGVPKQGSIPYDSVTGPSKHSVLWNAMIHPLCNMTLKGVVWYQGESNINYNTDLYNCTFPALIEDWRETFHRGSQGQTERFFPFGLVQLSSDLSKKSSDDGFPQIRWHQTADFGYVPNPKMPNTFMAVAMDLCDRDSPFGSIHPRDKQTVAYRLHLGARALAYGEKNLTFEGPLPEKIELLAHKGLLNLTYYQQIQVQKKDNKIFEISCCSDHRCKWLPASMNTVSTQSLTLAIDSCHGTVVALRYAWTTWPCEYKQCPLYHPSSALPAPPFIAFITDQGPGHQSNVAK
# mABHD4 FP: ABHD4 (mouse) inhibition, primary FP screen | purified mABHD4, FP-Rh probe fluorescence polarization | inhibition, % at 8.92 µM | hit rate 0.54% among 370,000 | AID 720543;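 active means inhibition exceeding the mean over every tested compound plus 3 SD, cut at about 30% in these data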;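 further: 0% = plate median of compound wells and 100% = S159A mutant with DMSO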
# Target sequence (Q8VD66 whole entry, looked up): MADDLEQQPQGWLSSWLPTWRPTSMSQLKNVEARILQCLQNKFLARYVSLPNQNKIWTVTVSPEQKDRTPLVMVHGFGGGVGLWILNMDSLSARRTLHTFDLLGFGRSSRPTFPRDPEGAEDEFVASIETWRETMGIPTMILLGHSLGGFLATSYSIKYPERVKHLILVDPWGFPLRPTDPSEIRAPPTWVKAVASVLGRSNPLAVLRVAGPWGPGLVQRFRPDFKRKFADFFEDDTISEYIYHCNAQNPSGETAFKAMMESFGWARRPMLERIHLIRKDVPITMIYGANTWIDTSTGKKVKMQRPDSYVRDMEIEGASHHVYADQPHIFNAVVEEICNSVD
#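 System: mouse ABHD4 enzyme, wild type / Medium: HEPES pH 7.0, NaCl, Pluronic buffer / Reagent: FP-Rh activity-based fluorescent probe / Control set: S159A mutant high control, sample median low control / Detection: fluorescence polarization with parallel and perpendicular emission, 525/598 nm / Schedule: 45 min + 60 min at 25 °C / Compound dosing: 8.92 µM, single dose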
# DDE Tn6 FP inh: DD(E)-Tn6 binding inhibition, primary FP screen; P02675; Fibrin DD(E) TRITC-Tn6 fluorescence polarization displacement; inhibition, % at 8.3 µM; hit rate 0.21% among 370,000;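 active means inhibition above a per-campaign cutoff: mean of compounds within control limits plus 3 SD, cut at about 15% in these data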;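 further: 0% = median of all compound wells on the plate and 100% = blocking peptide control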
# Tn7 DDE FP: disrupts Tn7 cyclic peptide binding to fibrin D-Dimer-E complex. inhibition, % at 8.3 µM. hit rate 0.13% among 370,000. P02675. AID 720508. FP displacement of FITC-Tn7 peptide from fibrin DD(E); 0% = median of compound wells per plate;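 active means inhibition above the mean of compounds falling within the control limits plus 3 SD of them, cut at about 14% in these data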;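 further: 0% = plate median of compound wells and 100% = 10 µM Aha-Tn7 peptide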
#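 Measure: % inhibition scaled between sample-field median and high-control FP; Test system: human fibrin DD(E); Quantity: 2 µM final DD(E) protein; Doses: one dose, 8.3 µM nominal; Schedule: compound with protein 10 min, then 3 h after probe, room temperature; Detection: fluorescence polarization; Medium: Tris buffer with calcium and detergent, pH 7.8.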
# HTRA1 inh conf: confirmation of human HTRA1 inhibitors; hit rate 66% among 1,600; recombinant HTRA1, FP-rhodamine activity-based probe, fluorescence polarization; AID 540248; inhibition, % at 5.96 µM; shares compounds with HTRA1 inh;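 active means mean inhibition over three repeats above a set limit taken from the earlier primary screen, cut at about 37% in these data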;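 further: 0% = HTRA1 with DMSO and 100% = wells lacking HTRA1; inhibitors block probe binding so polarization drops and inhibition rises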
# BSA TAMRA ctr: BSA probe counter-screen for TCR-CD3 inhibitors; shares compounds with TCR CD3 inh; TAMRA-labeled BSA probe fluorescence counterscreen; inhibition, % at 9.4 µM; hit rate 10% among 1,200; AID 652035; in the data active means inhibition above about 23%;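 further: 0% = buffer low control and 100% = reference high control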
# TCR-CD3 inh conf: TCR-CD3 interaction inhibition, confirmation; shares compounds with TCR CD3 inh; TAMRA-labeled TCR probe fluorescence binding assay; inhibition, % at 9.4 µM; hit rate 48% among 1,200
# DDE Tn7 confirm: DD(E)-Tn7 binding inhibition, FP confirmation | shares compounds with Tn7 DDE FP | FP displacement of TRITC-Tn7 peptide from DD(E); 0% set at plate's compound-well median | inhibition, % at 8.3 µM | hit rate 5% among 460 | AID 720628;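 active means inhibition above the campaign cutoff, the mean of compounds within control limits plus 3 SD, cut at about 14% in these data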;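 further: 100% = median FP of high control wells holding Aha-Tn7 inhibitor peptide; displacers lower polarization since freed probe rises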
# Tn7 DDE ctr: counter-screen for inhibitors of Tn7 peptide binding to fibrin DD(E) | hit rate 3% among 460 | shares compounds with Tn7 DDE FP | TRITC-Tn7 probe displacement, fluorescence polarization | AID 720633 | inhibition, % at 8.3 µM;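 active means inhibition above the cutoff, the mean of compounds lying between the control bounds plus 3 SD of those compounds, cut at about 17% in these data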;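 further: 0% = median of compound sample wells and 100% = excess unlabeled Aha-Tn7 peptide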
# DDE Tn6 FP ctr: counter-screen for inhibitors of Tn6 peptide binding to fibrin DD(E); shares compounds with DDE Tn6 FP inh; TRITC-Tn6 fluorescence polarization displacement; 0% = median of compound wells, not DMSO; inhibition, % at 8.3 µM; hit rate 2% among 680; AID 720621;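 active means inhibition above the mean of test compounds lying between the control limits plus 3 SD of those, cut at about 14% in these data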;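 further: 0% = median of compound wells and 100% = wells with Aha-Tn7 blocking peptide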
# Tn6 DDE conf: DD(E)-Tn6 binding inhibition, FP confirmation; FP displacement of TRITC-Tn6 peptide from DD(E); 0% = per-plate median of test wells; shares compounds with DDE Tn6 FP inh; hit rate 10% among 680; inhibition, % at 8.3 µM;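 active means inhibition above the mean of compounds lying within the control limits plus 3 SD, cut at about 16% in these data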;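 further: 100% = high control wells holding a competing inhibitor peptide at 10 µM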
# mABHD4 conf: ABHD4 (mouse) inhibition, FP confirmation; shares compounds with mABHD4 FP; purified mABHD4, FP-Rh probe fluorescence polarization; inhibition, % at 8.92 µM; hit rate 55% among 1,800; AID 720658;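 active means mean inhibition across replicates above the hit cutoff set in the primary screen, cut at about 30% in these data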;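 further: 0% = wild-type ABHD4 with DMSO and 100% = catalytically dead S159A mutant with DMSO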
# SIAE inh conf: human SIAE inhibition, confirmation. shares compounds with SIAE primary. hit rate 13% among 2,300. inhibition, % at 9.66 µM. SIAE FP-Rh activity-based probe, fluorescence polarization;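 active means mean inhibition of the replicates above the hit cutoff set in the primary screen, cut at about 17% in these data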;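 further: 0% = SIAE with DMSO and probe and 100% = probe without SIAE; inhibitors lower polarization as more probe stays unbound to SIAE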
# An asterisk follows results filed as active; · = no result shown; + = active, no number. Rows were chosen to be rich in hits. Some 1.8% of all compounds tested hit in one or more screens of this group. Unless noted, no stated cut-off is given here; in the data, active means inhibition above about 19%; inactive means the rest.
SMILES,TCR CD3 inh,HTRA1 inh,SIAE primary,mABHD4 FP,DDE Tn6 FP inh,Tn7 DDE FP,HTRA1 inh conf,mABHD4 conf,SIAE inh conf,others
Cn1c(=O)c2c(ncn2CC(=O)OCC(=O)Nc2cc(Cl)ccc2C#N)n(C)c1=O,5.2,0.5,1.6,0.6,4.3,4.2,·,·,·,
O=C(N/N=C/c1cc(Cl)c(O)c(Cl)c1)c1cc2c(ccc3ccccc32)o1,12.2,46.2*,55.3*,28.5,-17.0,5.3,50.4*,·,40.9*,
Cn1c(=O)c(NCCc2ccccc2)c2c3c(cccc31)C(=O)c1ccccc1-2,+,146.1*,169.9*,198.0*,+,-1.0,149.2*,+,159.6*,BSA TAMRA ctr=+;TCR-CD3 inh conf=+
O=C(Nc1nc(-c2ccco2)c(-c2ccco2)s1)C1CCC1,-4.5,9.6,1.8,13.2,-7.7,8.1,·,·,·,
CCOC(=O)c1sc(N=NC2=C(O)CCCC2=O)c(C(=O)OCC)c1C,4.0,47.6*,22.4*,52.1*,-3.0,-5.7,38.5*,34.1*,-0.5,
COc1ccc(-c2cc(-c3nnc(SCC(=O)Nc4ccc(-c5nc6ccc(C)cc6s5)cc4)n3N)[nH]n2)cc1,·,·,-1.7,-7.6,0.4,-2.5,·,·,·,
O=C(N/N=C/C1CC=CCC1)c1cc2ccccc2cc1O (stereo not drawn),1.4,39.9*,19.2*,18.6,2.4,0.8,28.3,·,7.9,
COc1cccc(NC(=O)CSc2nnc(-c3ccco3)c(-c3ccco3)n2)c1,19.7*,39.0*,20.0*,46.4*,-11.7,-0.4,-5.9,25.1,3.7,
CC1(C)CC(Nc2ccc(Nc3ccccc3)cc2)CC(C)(C)N1,4.8,41.9*,19.8*,20.6,1.8,-3.7,54.5*,·,5.7,
Cc1ccc(C(=O)Nc2nc(C(N)C(C)C)cs2)cc1 (stereo not drawn),-3.6,·,-10.8,0.1,-9.0,6.0,·,·,·,
O=C(NC1CCOCC1)C1CCC(=O)N(CCc2ccc(Cl)cc2)C1 (stereo not drawn),7.7,1.0,0.8,4.5,2.2,-0.9,·,·,·,
CC(C)(C)N1C(=O)c2ccccc2NC(=O)C1C(=O)Nc1ccc2c(c1)OCCO2 (stereo not drawn),-5.8,·,3.5,-0.2,4.3,-3.6,·,·,·,
CCCn1nc([N+](=O)[O-])c(C(C#N)c2nc3ccccc3o2)c(Cl)c1=O (stereo not drawn),-0.8,68.6*,22.0*,79.9*,-4.6,3.2,82.7*,94.6*,5.2,
CCn1c(CSc2n[nH]c(N)n2)nc2cc(C(=O)O)ccc21,94.1*,42.6*,35.9*,19.1,28.5*,9.2,66.7*,·,31.3*,BSA TAMRA ctr=137.3*;TCR-CD3 inh conf=97.0*;DDE Tn6 FP ctr=-5.8;Tn6 DDE conf=22.1*
CCC[C@H]1OC(=O)[C@@H]2CCCN2C(=O)[C@H]([C@H](C)Cc2ccccc2)NC(=O)[C@@H]2CCCN2C(=O)[C@@H]2CCCN2C(=O)[C@H](C(C)C)OC(=O)[C@@H]2CCCN2C(=O)[C@H](C(C)C)NC(=O)C1(C)C,·,·,2.8,-2.8,0.7,2.6,·,·,·,
Cc1onc(-c2ccccc2)c1C(=O)Nc1ccc(N2CCOCC2)cc1,-0.7,-2.4,0.3,-2.4,-1.4,1.9,·,·,·,
O=C1C(Nc2ccc(O)cc2)=C/C(=N/S(=O)(=O)c2cccs2)c2ccccc21,-6.5,63.8*,21.0*,72.8*,-11.0,2.7,74.3*,81.3*,5.5,
C/C(=N/Nc1ccc([N+](=O)[O-])cc1)c1c[nH]c2ccccc12,-10.5,45.8*,34.2*,27.4,-13.6,-1.2,81.2*,·,-5.6,
C=C1N(C)c2cc([N+](=O)[O-])c(N)cc2C1(C)C,1.4,54.2*,18.0*,22.9,-1.2,1.9,32.7,·,15.0,
COc1ccc2[nH]c3c4c(ccc3c2c1)C(=O)C=CC4=O,1.0,79.6*,0.5,55.5*,-9.0,-1.4,52.5*,51.4*,·,
CC(=O)NC(c1ccccc1)c1cc(Cl)c2cccnc2c1O (stereo not drawn),-11.4,70.5*,20.2*,13.2,-3.3,-5.8,72.1*,·,17.2*,
Fc1cccc(NC(=S)NNc2c3ccccc3nc3ccccc23)c1,-8.6,36.5*,38.7*,28.2,-3.4,-3.0,28.8,·,8.5,
Cc1cc(-c2n[nH]c(=S)n2N=Cc2ccc(OCc3ccccc3)cc2)n[nH]1,·,·,13.8,4.9,2.3,-2.1,·,·,·,
O=C(COc1ccc([N+](=O)[O-])cc1Cl)N(C1CCCCC1)C1CCS(=O)(=O)C1 (stereo not drawn),0.9,-9.3,4.4,0.4,0.1,7.3,·,·,·,
Oc1c(Br)cc(Br)cc1/C=N/NC(=S)N[C@H]1CC2C=CC1C2 (stereo partly drawn),31.9*,57.3*,24.2*,38.0*,5.1,-1.6,63.1*,43.0*,24.2*,BSA TAMRA ctr=-12.5;TCR-CD3 inh conf=38.2*
C=CCn1c(SCC(=O)c2ccc(O)c(O)c2)nnc1-c1cccc(C)c1,13.8,70.2*,18.7*,41.1*,-3.9,-6.1,77.6*,29.8*,5.1,
Cc1c(C(=O)NCc2ccc3c(c2)OCCO3)sc(=O)n1Cc1ccc(S(=O)(=O)N(C)C)cc1,6.5,·,0.6,1.7,-0.9,-7.6,·,·,·,

# Compound activity (PubChem BioAssay)
